Assay results: ChEMBL document CHEMBL3272094 (J Med Chem, 1978)
The source made the active and inactive calls. The calls are words filed in the database; no cut-off is given here.

How the values were obtained:
[1] = Competitive inhibition of tyrosine hydroxylase (unknown origin); parameters: species or system Homo sapiens
[2] = species: Cavia porcellus; assay: Agonist activity at alpha-adrenergic receptor in guinea pig aortic strip assessed as induction of contraction
How it was run: (§1)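 Spirally cut thoracic aortic strip (3 cm × 2 mm) from male guinea pig (400–900 g), in modified Krebs at 37.0 °C, gassed 95% O2/5% CO2. Initial tension 0.5 g, equilibrated ≥2 h. Isometric contraction recorded over cumulative dose-response curves, with each dose held until the response levelled (10 min). Responses expressed as % of maximum contraction to 10⁻⁴ M norepinephrine added after the last dose.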

[3] = system: Felis catus; assay: Inhibition of isoproterenol-induced tachycardia in cat at 100 ug/kg; assay type: functional
[4] = system: Rattus norvegicus; assay: Hypertensive effect in Wistar rat assessed as increase in heart rate at 1 nmol/kg (reference value: 1 +/- 0.1 beats/min); assay type: functional
How it was run: (§2)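 Intact rats; femoral or jugular vein cannulated. Doses of 1–1000 nmol/kg given as a 0.5 mL/kg iv saline bolus, each followed by a heparinized saline flush. Arterial pressure and heart rate taken from the oxygraph recording. A saline control was injected first. For the propranolol group, 1.0 mg/kg propranolol was given 5 min before 1.0 μmol/kg. Means ± SEM, n=3–4.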

[5] = system: Rattus norvegicus; assay: Hypertensive effect in Wistar rat assessed as increase in heart rate at 10 nmol/kg (reference value: 1 +/- 0.1 beats/min); assay type: functional; how it was run: as §2
[6] = system: Rattus norvegicus; assay: Hypertensive effect in Wistar rat assessed as increase in heart rate at 100 nmol/kg up to 1 min (reference value: 1 +/- 0.1 beats/min); assay type: functional; conditions: in the assay text read “up to 15 mins” for “up to 1 min”; how it was run: as §2
[7] = system: Rattus norvegicus; assay: Hypertensive effect in Wistar rat assessed as increase in heart rate at 1000 nmol/kg (reference value: 1 +/- 0.1 beats/min); assay type: functional; how it was run: as §2
[8] = system: Rattus norvegicus; assay: Hypertensive effect in Wistar rat assessed as increase in heart rate at 1000 nmol/kg in presence of propranolol (reference value: 1 +/- 0.1 beats/min); assay type: functional; how it was run: as §2
[9] = system: Rattus norvegicus; assay: Hypertensive effect in Wistar rat assessed as change in mean arterial pressure at 1 nmol/kg (reference value: 7 +/- 2 mmHg); assay type: functional, Artery; how it was run: as §2
[10] = system: Rattus norvegicus; assay: Hypertensive effect in Wistar rat assessed as change in mean arterial pressure at 10 nmol/kg (reference value: 7 +/- 2 mmHg); assay type: functional, Artery; how it was run: as §2
[11] = system: Rattus norvegicus; assay: Hypertensive effect in Wistar rat assessed as change in mean arterial pressure at 100 nmol/kg up to 15 mins (reference value: 7 +/- 2 mmHg); assay type: functional, Artery; conditions: in the assay text read “up to 1 min” for “up to 15 mins”; how it was run: as §2
[12] = system: Rattus norvegicus; assay: Hypertensive effect in Wistar rat assessed as change in mean arterial pressure at 1000 nmol/kg (reference value: 7 +/- 2 mmHg); assay type: functional, Artery; how it was run: as §2
[13] = system: Rattus norvegicus; assay: Hypertensive effect in Wistar rat assessed as change in mean arterial pressure at 1000 nmol/kg in presence of propranolol (reference value: 7 +/- 2 mmHg); assay type: functional, Artery; how it was run: as §2
[14] = molecular target: Beta-1 adrenergic receptor (Cavia porcellus) (UniProt B0FL73); assay: Agonist activity at beta-1 adrenergic receptor in guinea pig atria assessed as effect on atrial rate relative to (R,S)-isoproterenol; conditions: Cardiac atrium
Beta-1 adrenergic receptor (Cavia porcellus), sequence (B0FL73 1-467): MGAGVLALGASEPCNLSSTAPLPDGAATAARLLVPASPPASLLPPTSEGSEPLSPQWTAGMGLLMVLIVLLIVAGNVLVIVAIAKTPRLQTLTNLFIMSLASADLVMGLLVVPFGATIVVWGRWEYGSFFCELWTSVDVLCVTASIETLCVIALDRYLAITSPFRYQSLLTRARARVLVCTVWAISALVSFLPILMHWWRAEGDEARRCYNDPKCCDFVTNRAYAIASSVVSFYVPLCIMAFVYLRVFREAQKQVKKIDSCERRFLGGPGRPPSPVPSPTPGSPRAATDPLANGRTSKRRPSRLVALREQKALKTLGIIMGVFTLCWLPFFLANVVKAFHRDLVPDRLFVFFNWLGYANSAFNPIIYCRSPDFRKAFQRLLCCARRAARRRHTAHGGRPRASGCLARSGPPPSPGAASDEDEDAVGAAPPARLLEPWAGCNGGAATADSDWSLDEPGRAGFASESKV
How it was run: (§3)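 Guinea pig atria (male, 400–900 g; some given reserpine 5.0 mg/kg ip 24 h before) in oxygenated bath at 37.0 °C, diastolic tension 1 g, steady beating reached first. Cumulative doses given 1 min apart. […] Points are means of ≥4 atria.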

[15] = molecular target: Beta-1 adrenergic receptor (Cavia porcellus) (UniProt B0FL73); assay: Agonist activity at beta-1 adrenergic receptor in guinea pig atria assessed as effect on force of atrial contraction relative to (R,S)-isoproterenol; conditions: Cardiac atrium; how it was run: as §3
[16] = molecular target: Beta-1 adrenergic receptor (Cavia porcellus) (UniProt B0FL73); assay: Ionotropic activity at beta-1 adrenergic receptor in guinea pig atria assessed as effect on atrial rate up to 3 x 10^-4 M in presence of propranolol; conditions: Cardiac atrium, in the assay text read “force of atrial contraction” for “atrial rate”
How it was run: (§4)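 Cumulative dosing of guinea pig atria up to 3×10⁻⁴ M with 10⁻⁶ M propranolol in the bath, at 37.0 °C with 1 g diastolic tension.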

[17] = molecular target: Beta-1 adrenergic receptor (Cavia porcellus) (UniProt B0FL73); assay: Positive chronotropic activity at beta-1 adrenergic receptor in guinea pig atria assessed as effect on force of atrial contraction up to 3 x 10^-4 M in presence of propranolol; conditions: Cardiac atrium, in the assay text read “atrial rate” for “force of atrial contraction”; how it was run: as §4
[18] = molecular target: Beta-2 adrenergic receptor (Cavia porcellus) (UniProt Q8K4Z4); assay: Agonist activity at beta-2 adrenergic receptor in guinea pig trachea assessed as tracheal relaxation relative to (R,S)-isoproterenol; parameters: Activity: scale not given: the % may be the effect or the level left
Beta-2 adrenergic receptor (Cavia porcellus), sequence (Q8K4Z4 whole entry, looked up): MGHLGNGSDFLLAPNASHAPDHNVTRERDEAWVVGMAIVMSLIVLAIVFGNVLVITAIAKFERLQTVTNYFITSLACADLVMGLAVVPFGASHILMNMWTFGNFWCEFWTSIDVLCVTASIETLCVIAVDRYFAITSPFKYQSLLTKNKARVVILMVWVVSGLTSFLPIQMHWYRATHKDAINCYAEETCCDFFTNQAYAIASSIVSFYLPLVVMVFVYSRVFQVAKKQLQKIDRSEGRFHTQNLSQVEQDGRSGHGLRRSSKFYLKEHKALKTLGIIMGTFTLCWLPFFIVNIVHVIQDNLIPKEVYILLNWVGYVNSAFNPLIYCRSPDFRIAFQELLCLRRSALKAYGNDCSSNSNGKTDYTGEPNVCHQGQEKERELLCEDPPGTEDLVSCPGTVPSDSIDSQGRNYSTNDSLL
How it was run: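 Tracheal chain from male guinea pig (some reserpine-pretreated, 5.0 mg/kg ip 24 h before), equilibrated 30 min at 1 g tension and contracted with 3.0×10⁻⁶ M methacholine for 10 min.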

[19] = species: Cavia porcellus; assay: Ratio of relative activity for guinea pig beta-2 adrenergic receptor to relative activity for guinea pig beta-1 adrenergic receptor
[20] = molecular target: Beta-2 adrenergic receptor (Cavia porcellus) (UniProt Q8K4Z4); assay: Agonist activity at beta-2 adrenergic receptor in guinea pig trachea assessed as tracheal relaxation in presence of propranolol
[21] = molecular target: Beta-1 adrenergic receptor (Cavia porcellus) (UniProt B0FL73); conditions: Cardiac atrium
[22] = molecular target: Beta-1 adrenergic receptor (Cavia porcellus) (UniProt B0FL73); conditions: Cardiac atrium; remark: listed apart in the source
[23] = molecular target: Beta-2 adrenergic receptor (Cavia porcellus) (UniProt Q8K4Z4); conditions: Trachea
[24] = molecular target: Beta-2 adrenergic receptor (Cavia porcellus) (UniProt Q8K4Z4); conditions: Trachea; remark: listed apart in the source
[25] = Octanol-water partition coefficient, log P of the compound; assay type: physicochemical
[26] = system: Rattus norvegicus; assay: Hypertensive effect in Wistar rat assessed as mean arterial pressure at 10 umol/kg; assay type: functional, Artery
How it was run: (§5)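 Rats given 1 or 10 μmol/kg iv as a 0.5 mL/kg saline bolus. Mean arterial pressure recorded and the pressor response corrected for the saline injection artifact. Reserpine groups received 2.5 mg/kg ip at 48 and 24 h before. Phentolamine 10 mg/kg iv was given 1 min before dosing. Means ± SEM, n=3–6.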

[27] = system: Rattus norvegicus; assay: Hypertensive effect in Wistar rat assessed as mean arterial pressure at 1 umol/kg; assay type: functional, Artery; how it was run: as §5
[28] = system: Rattus norvegicus; assay: Hypertensive effect in Wistar rat assessed as mean arterial pressure at 10 umol/kg in presence of phentolamine; assay type: functional, Artery; how it was run: as §5
[29] = system: Rattus norvegicus; assay: Hypertensive effect in Wistar rat assessed as mean arterial pressure at 10 umol/kg in presence of phentolamine and reserpine; assay type: functional, Artery; how it was run: as §5
[30] = system: Rattus norvegicus; assay: Hypertensive effect in Wistar rat assessed as mean pressor response at 1 umol/kg; assay type: functional; how it was run: as §5
[31] = system: Rattus norvegicus; assay: Hypertensive effect in Wistar rat assessed as mean pressor response at 1 umol/kg in presence of reserpine; assay type: functional; how it was run: as §5
[32] = system: Rattus norvegicus; assay: Hypertensive effect in Wistar rat assessed as mean pressor response at 10 umol/kg; assay type: functional; how it was run: as §5
[33] = system: Rattus norvegicus; assay: Hypertensive effect in Wistar rat assessed as mean pressor response at 10 umol/kg in presence of reserpine; assay type: functional; how it was run: as §5
[34] = system: Rattus norvegicus; assay: Hypertensive effect in Wistar rat assessed as mean pressor response at 10 umol/kg in presence of phentolamine; assay type: functional; how it was run: as §5
[35] = system: Rattus norvegicus; assay: Hypertensive effect in Wistar rat assessed as mean pressor response at 10 umol/kg in presence of phentolamine and reserpine; assay type: functional; how it was run: as §5
[36] = system: Rattus norvegicus; assay: Hypertensive effect in Wistar rat assessed as increase in mean arterial pressure at 10 umol/kg relative to control; assay type: functional, Artery; how it was run: as §5
[37] = system: Rattus norvegicus; assay: Hypertensive effect in Wistar rat assessed as increase in blood pressure at 20 umol/kg administered repeatedly in presence of reserpine; assay type: functional
How it was run: (§6)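 Reserpine-pretreated rat given repeated iv injections of 20 μmol/kg, then 128 μmol/kg infused over 90 s. Arterial blood pressure recorded continuously, including time to return to preinjection level.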

[38] = system: Rattus norvegicus; assay: Hypertensive effect in Wistar rat assessed as increase in blood pressure at 20 umol/kg administered repeatedly followed by infusion of 128 umol/kg for 90 secs in presence of reserpine; assay type: functional; how it was run: as §6
[39] = system: Rattus norvegicus; assay: Hypertensive effect in Wistar rat assessed as increase in blood pressure at 20 umol/kg administered repeatedly after 15 mins in presence of reserpine; assay type: functional, organism-based; how it was run: as §6
[40] = system: Rattus norvegicus; assay: Hypertensive effect in Wistar rat assessed as tachyphylaxis at 20 umol/kg administered repeatedly followed by infusion of 128 umol/kg for 90 secs in presence of reserpine; assay type: functional, organism-based; how it was run: as §6
[41] = species: Cavia porcellus; assay: Agonist activity at alpha-adrenergic receptor in guinea pig aortic strip assessed as induction of contraction relative to norepinephrine; how it was run: as §1
[42] = species: Cavia porcellus; assay: Agonist activity at alpha-adrenergic receptor in guinea pig aortic strip assessed as induction of contraction up to 3 x 10^-3 M in presence of phentolamine
[43] = system: Rattus norvegicus; assay: Hypertensive effect in Wistar rat assessed as mean arterial pressure at 10 umol/kg in presence of reserpine; assay type: functional, Artery; how it was run: as §5
[44] = system: Rattus norvegicus; assay: Hypertensive effect in Wistar rat assessed as mean arterial pressure at 1 umol/kg in presence of reserpine; assay type: functional, Artery; how it was run: as §5

N[C@@H](Cc1ccc2[nH]cnc2c1)C(=O)O
Ki [1]: 20 µM

NC[C@H](O)c1ccc(O)c(O)c1
ED50 [2]: 1.1 µM

CC(C)NCC(O)c1ccc2[nH]c(=O)[nH]c2c1 (configuration not stated)
inhibition in vivo at 0.1 mg/kg [3]: 35%

CC(C)NCC(O)c1ccc2[nH]cnc2c1 (racemic)
Activity [4]: 1 bpm | Activity [5]: 12 bpm | Activity [6]: 65 bpm | Activity [7]: 59 bpm | Activity [8]: 13 bpm | Activity [9]: 4 mmHg | Activity [10]: -6 mmHg | Activity [11]: -12 mmHg | Activity [12]: -30 mmHg | Activity [13]: 3 mmHg | %max [14]: 50% | Activity [14]: 0.355% | %max [15]: 33% | Activity [16]: inactive | Activity [17]: inactive | %max [18]: 58% | Activity [18]: 4.79% | Ratio [19]: 13.5 | fold change (FC) [20]: 2 | ED50 [21]: 6.2 µM | pD2 [21]: 5.21 | ED50 [22]: 3.8 µM | pD2 [22]: 5.42 | ED50 [23]: 1.6 µM | pD2 [23]: 5.78

CC(C)NCC(O)c1ccc(O)c(O)c1 (racemic)
ED50 [23]: 7.8 ×10⁻⁸ M | pD2 [23]: 7.1 | ED50 [24]: 2.1 ×10⁻⁸ M

Oc1ccccc1O [CATECHOL]
logP [25]: 0.88

NCC(O)c1ccc2[nH]cnc2c1 (racemic)
Activity [26]: 98 mmHg | Activity [27]: 82 mmHg | Activity [28]: 46 mmHg | Activity [29]: 48 mmHg | Activity [30]: 8 mmHg | Activity [31]: 9 mmHg | Activity [32]: 39 mmHg | Activity [33]: 40 mmHg | Activity [34]: -4 mmHg | Activity [35]: -5 mmHg | Activity [36]: 40% | ED50 [2]: 8 µM | Activity [37]: 150 mmHg | Activity [38]: 150 mmHg | Activity [39]: inactive | Activity [40]: inactive | Activity [41]: 41% | Activity [42]: inactive | Activity [43]: 70 mmHg | Activity [44]: 73 mmHg
